Measurements: ChEMBL document CHEMBL2429831, “Synthesis, antitubercular and anticancer activity of new Baylis-Hillman adduct-derived N-cinnamyl-substituted isatin derivatives” (Med Chem Res, 2013)
In brackets after ≈: the same amount, converted by molar mass. Activity calls are given as the source filed them. The rule behind the calls is not given here.

Key:
[1] = test system: CHO; assay: Cytotoxicity against CHO cells assessed as cell viability at 0.0000001 to 1 mM after 16 hrs by MTT assay; type: cell-based, Cricetulus griseus; conditions: chinese hamster
Procedure, shortened: (§1)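 Cells seeded and incubated overnight at 37 °C in a CO2 incubator, then exposed to 1 mM, 100 μM, 100 nM and 100 pM (final) for 16 h at 37 °C, 5 % CO2. Medium removed, MTT (1 mg/mL in medium) added for 5 h, formazan dissolved in DMSO, absorbance read at 570 nm. Viability relative to 0.1 % DMSO solvent control (100 %). Triplicates, means.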

[2] = test system: COLO 205; assay: Cytotoxicity against human COLO205 cells assessed as cell viability at 0.0000001 to 1 mM after 16 hrs by MTT assay; type: functional, cell-based; procedure, shortened: as §1
[3] = test system: SUP-T1; assay: Cytotoxicity against human SupT1 cells assessed as cell viability at 0.0000001 to 1 mM after 16 hrs by MTT assay; type: functional; procedure, shortened: as §1
[4] = test system: C6; assay: Cytotoxicity against rat C6 cells assessed as cell viability at 0.0000001 to 1 mM after 16 hrs by MTT assay; type: functional; procedure, shortened: as §1
[5] = test system: Mycobacterium tuberculosis; assay: Antitubercular activity against Mycobacterium tuberculosis H37Rv ATCC 27294 assessed as growth inhibition after 28 days by agar dilution method; type: functional; conditions: H37Rv ATCC 27294, 672 h
Procedure, shortened: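 Agar dilution in Middlebrook 7H11 with 10 % OADC, duplicate plates; compounds dissolved in DMSO and diluted twofold to give ten serial dilutions. Inoculum grown on 7H11/OADC slants, adjusted to 1 mg/mL wet weight in 0.05 % Tween 80 saline, diluted 10−2 (~10^7 cfu/mL); 5 μL spotted. Incubated at 37 °C, read at 28 days; MIC = lowest concentration completely inhibiting growth.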

COC(=O)/C(=C/c1ccc([N+](=O)[O-])cc1)CN1C(=O)C(=O)c2cc(F)ccc21
Activity [1]: Toxic | Activity [2]: Active | Activity [3]: Active | Activity [4]: Active | MIC [5]: 1.56 µg/mL (≈ 4.06 µM)

COC(=O)/C(=C/c1ccc([N+](=O)[O-])cc1)CN1C(=O)C(=O)c2cc(Br)ccc21
Activity [1]: Non-toxic | Activity [2]: Active | Activity [3]: <20% | Activity [4]: <20% | MIC [5]: 1.56 µg/mL (≈ 3.5 µM)

COC(=O)/C(=C/c1ccc(Br)cc1)CN1C(=O)C(=O)c2ccccc21
Activity [1]: Toxic | Activity [2]: Active | Activity [3]: Active | Activity [4]: Active | MIC [5]: 25 µg/mL (≈ 62.5 µM)

COC(=O)/C(=C/c1ccccc1)CN1C(=O)C(=O)c2cc(Cl)ccc21
Activity [1]: Toxic | Activity [2]: Active | Activity [3]: Active | Activity [4]: Active | MIC [5]: 12.5 µg/mL (≈ 35.1 µM)

CC[C@@H](CO)NCCN[C@@H](CC)CO [ETHAMBUTOL]
MIC [5]: 7.64 µg/mL (≈ 37.4 µM)

COC(=O)/C(=C/c1ccccc1)CN1C(=O)C(=O)c2cc(F)ccc21
Activity [1]: Toxic | Activity [2]: Active | Activity [3]: Active | Activity [4]: Active | MIC [5]: 12.5 µg/mL (≈ 36.8 µM)

COC(=O)/C(=C/c1ccc(Br)cc1)CN1C(=O)C(=O)c2cc(Br)ccc21
Activity [1]: Toxic | Activity [2]: Active | Activity [3]: Active | Activity [4]: Active | MIC [5]: 12.5 µg/mL (≈ 26.1 µM)

NC(=O)c1cnccn1 [PYRAZINAMIDE]
MIC [5]: 50.8 µg/mL (≈ 412 µM)

COC(=O)/C(=C/c1ccc(Br)cc1)CN1C(=O)C(=O)c2cc(F)ccc21
Activity [1]: Toxic | Activity [2]: Active | Activity [3]: Active | Activity [4]: Active | MIC [5]: 6.25 µg/mL (≈ 14.9 µM)

NNC(=O)c1ccncc1 [ISONIAZID]
MIC [5]: 0.36 µg/mL (≈ 2.63 µM)

COC(=O)/C(=C/c1ccccc1)CN1C(=O)C(=O)c2cc(Br)ccc21
Activity [1]: Toxic | Activity [2]: Active | Activity [3]: Active | Activity [4]: Active | MIC [5]: 12.5 µg/mL (≈ 31.2 µM)

CO[C@H]1/C=C/O[C@@]2(C)Oc3c(C)c(O)c4c(O)c(c(/C=N/N5CCN(C)CC5)c(O)c4c3C2=O)NC(=O)/C(C)=C\C=C\[C@H](C)[C@H](O)[C@@H](C)[C@@H](O)[C@@H](C)[C@H](OC(C)=O)[C@@H]1C [RIFAMPIN]
MIC [5]: 0.1 µg/mL (≈ 0.122 µM)

COC(=O)/C(=C/c1ccc([N+](=O)[O-])cc1)CN1C(=O)C(=O)c2ccccc21
Activity [1]: Toxic | Activity [2]: Active | Activity [3]: Active | Activity [4]: Active | MIC [5]: 6.25 µg/mL (≈ 17.1 µM)

COC(=O)/C(=C/c1ccc([N+](=O)[O-])cc1)CN1C(=O)C(=O)c2cc(Cl)ccc21
Activity [1]: Toxic | Activity [2]: Active | Activity [3]: Active | Activity [4]: Active | MIC [5]: 1.56 µg/mL (≈ 3.89 µM)

COC(=O)/C(=C/c1ccccc1)CN1C(=O)C(=O)c2ccccc21
Activity [1]: Toxic | Activity [2]: Active | Activity [3]: Active | Activity [4]: Active | MIC [5]: 25 µg/mL (≈ 77.8 µM)

COC(=O)/C(=C/c1ccc(Br)cc1)CN1C(=O)C(=O)c2cc(Cl)ccc21
Activity [1]: Toxic | Activity [2]: Active | Activity [3]: Active | Activity [4]: Active | MIC [5]: 6.25 µg/mL (≈ 14.4 µM)
